Measurements: ChEMBL document CHEMBL4808161, “Structure-Activity Relationship Study of Amidobenzimidazole Analogues Leading to Potent and Systemically Administrable Stimulator of Interferon Gene (STING) Agonists” (J Med Chem, 2021)
pIC50: −log10 of the molar value. Values belong to the compound of their own block, whether it stands above or below them. Activity calls are given as the source filed them. The rule behind the calls is not given here.

What was measured:
[1] = target: T1, Stimulator of interferon genes protein (Homo sapiens, UniProt Q86WV6); test: Activation of human STING (139 to 379 residues) expressed in THP1-Blue ISG cells at 10 uM incubated for 24 hrs by quanti-blue SEAP reporter gene assay relative to control; format: cell-based; conditions: filed as activator
How it was run: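 THP1-Blue-ISG cells (1 × 10⁵/well) treated for 24 h; single-concentration screen at 10 μM. SEAP ISG reporter in 20 μL supernatant read with QUANTI-Blue at 650 nm. Activation given as fold over control, averaging at least two experiments.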

[2] = target: T1, Stimulator of interferon genes protein; test: Activation of STING in human THP1-Dual cells assessed as induction of ISG signaling measured after 24 hrs by Quanti-Blue reagent based assay; format: cell-based; conditions: filed as activator, dose 0.005-10 µM
How it was run: (§1)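 THP1-Dual cells (1 × 10⁵/well) treated for 24 h. Supernatant (20 μL) incubated 1 h at 37 °C with QUANTI-Blue, then absorbance read at 650 nm. Fold change calculated relative to vehicle control.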

[3] = target: T1, Stimulator of interferon genes protein; test: Activation of STING in human THP1-Dual cells assessed as induction of NF-KB signaling measured after 24 hrs by Quanti-Blue reagent based assay; format: cell-based; conditions: filed as activator, dose 0.005-10 µM; how it was run: as §1
[4] = target: T1, Stimulator of interferon genes protein; test: Activation of STING in human THP1-Dual cells assessed as increase in IP-10 secretion at 0.01 to 10 uM measured after 24 hrs by ELISA; format: cell-based; conditions: filed as activator, dose 0.01-10 µM
How it was run: (§2)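 THP1-Dual cells seeded at 10⁵ cells/well and treated for 24 h. Human IP-10 and IFN-β in supernatant quantified by ELISA kits. Concentration (pg/mL) derived from a standard curve.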

[5] = target: T1, Stimulator of interferon genes protein; test: Activation of STING in human THP1-Dual cells assessed as increase in IFNbeta secretion at 10 uM measured after 24 hrs by ELISA; format: cell-based; conditions: filed as activator; how it was run: as §2
[6] = target: T1, Stimulator of interferon genes protein; test: Activation of STING in human THP1-Dual cells assessed as increase in TBK1/IRF3 phosphorylation measured after 4 hrs by Western blot analysis; format: cell-based; conditions: filed as activator, dose 3.3-30 µM
How it was run: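 THP1-Dual cells (8 × 10⁵/well) treated at 3.3, 10 and 30 μM for 4 h, then lysed in SDS sample buffer and boiled. Lysates run on 10% SDS-PAGE and transferred to nitrocellulose. Blots probed for TBK1, phospho-TBK1 Ser172, IRF3, phospho-IRF3 Ser396 and GAPDH, with HRP secondaries and ECL detection.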

[7] = test system: THP1-Dual KO-STING; test: Effect on ISG expression in human THP1-Dual KO-STING cells at 10 uM measured after 24 hrs; format: functional, cell-based
How it was run: (§3)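 Reporter cells (1 × 10⁵ cells/well) exposed to compound for 24 h at 37 °C in 5% CO₂. Secreted luciferase ISG reporter in 20 μL supernatant read by luminescence with QUANTI-Luc reagent. Activity expressed as fold change versus control.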

[8] = test system: Stimulator of interferon genes protein (Homo sapiens), Q86WV6 [UNDEFINED MUTATION]; test: Binding affinity to human STING R232 mutant assessed as thermal stability by measuring melting temperature […] differential scanning fluorimetry (reference value: 38.75 degreeC); conditions: filed as activator
How it was run: (§4)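 Thermal shift by DSF: 5 μM STING protein, 50 μM compound and 10× SYPRO Orange in 10 mM HEPES pH 7.5, 150 mM NaCl. Samples heated from 30 to 80 °C at 0.5 °C/min. Tm taken as the temperature of median fluorescence between onset and maximum; n = 3.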

[9] = species on record: Homo sapiens; test: Binding affinity to human STING H232 mutant assessed as thermal stability by measuring melting temperature […] differential scanning fluorimetry (reference value: 39.5 degreeC); conditions: filed as activator; how it was run: as §4
[10] = species on record: Homo sapiens; test: Binding affinity to human STING 293Q mutant assessed as thermal stability by measuring melting temperature […] differential scanning fluorimetry (reference value: 46.25 degreeC); conditions: filed as activator; how it was run: as §4
[11] = test system: Stimulator of interferon genes protein (Homo sapiens), Q86WV6 [R71H,G230A,R293Q]; test: Binding affinity to human STING HAQ mutant assessed as thermal stability by measuring melting temperature […] differential scanning fluorimetry (reference value: 37.25 degreeC); conditions: filed as activator; how it was run: as §4
[12] = species on record: Mus musculus; test: Binding affinity to mouse STING mR231 mutant assessed as thermal stability by measuring melting temperature […] differential scanning fluorimetry (reference value: 42 degreeC); conditions: filed as activator; how it was run: as §4
[13] = test system: 293-Dual hSTING-H232; test: Activation of STING H232 in human 293-Dual hSTING-H232 cells assessed as induction of ISG signaling measured after 24 hrs; format: cell-based; conditions: filed as activator, dose 0.005-10 µM; how it was run: as §3
[14] = test system: Stimulator of interferon genes protein (Homo sapiens), Q86WV6 [UNDEFINED MUTATION]; test: Activation of STING H232 in human 293-Dual hSTING-R232 cells assessed as induction of ISG signaling measured after 24 hrs; format: cell-based; conditions: filed as activator, dose 0.005-10 µM; how it was run: as §3
[15] = test system: 4T1; test: Antitumor activity against mouse 4T1 cells and CT26 cells co-inoculated in orthotopic BALB/c mouse assessed as supression of tumor growth at 10 mg/kg, iv administered on day 1,4 and 7 post inoculation; format: functional, organism-based; conditions: time 7.0 day, in the assay text read “4T1 cells inoculated” for “4T1 cells and CT26 cells co-inoculated”
How it was run: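 BALB/c mice bearing orthotopic 4T1 tumors (5 × 10⁵ cells in the breast fat pad; n = 5) dosed iv at 10 mg/kg on days 1, 4 and 7 once tumors reached about 50–100 mm³. Tumor volume calculated as (a × b²)/2 and, with body weight, measured twice weekly.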

[16] = test system: RAW-Lucia ISG-KO-STING; test: Effect on ISG expression in mouse RAW-Lucia ISG-KO-STING cells at 0.005 to 10 uM measured after 24 hrs; format: functional, cell-based; conditions: dose 0.005-10 µM; how it was run: as §3
[17] = test system: CT26; test: Antitumor activity against mouse CT26 cells inoculated in BALB/c mouse assessed as inhibition of tumor growth at 500 ug, IT(Intratumoral) administered on day 1,4 and 7 post inoculation; format: functional; conditions: dose 500.0 µg, time 7.0 day
How it was run: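 BALB/c mice with subcutaneous CT26 tumors (5 × 10⁵ cells, right armpit; n = 6) given 500 μg intratumorally on days 1, 4 and 7 at about 50–100 mm³. Tumor volume ((a × b²)/2) and body weight measured twice weekly.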

[18] = target: T2, Stimulator of interferon genes protein (Mus musculus) (UniProt Q3TBT3); test: Activation of mouse STING expressed in RAW-Lucia ISG cells at 50 uM incubated for 24 hrs by QUANTI-Luc luciferase reporter gene assay relative to control; conditions: filed as activator
T2 sequence (whole entry): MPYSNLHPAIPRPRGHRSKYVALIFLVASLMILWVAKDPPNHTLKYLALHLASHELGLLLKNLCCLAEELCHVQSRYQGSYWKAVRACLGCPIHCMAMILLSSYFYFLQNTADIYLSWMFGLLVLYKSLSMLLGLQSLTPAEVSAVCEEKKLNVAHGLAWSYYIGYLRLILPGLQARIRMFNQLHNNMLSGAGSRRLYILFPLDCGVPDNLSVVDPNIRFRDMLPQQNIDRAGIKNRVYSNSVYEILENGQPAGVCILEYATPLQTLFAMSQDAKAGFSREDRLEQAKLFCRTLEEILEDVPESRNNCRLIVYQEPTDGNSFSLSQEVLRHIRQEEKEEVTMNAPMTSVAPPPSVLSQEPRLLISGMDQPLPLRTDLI

[19] = test system: CT26; test: Antitumor activity against mouse CT26 cells inoculated in BALB/c mouse assessed as inhibition of tumor growth IT(Intratumoral) administered on day 1,4 and 7 post inoculation; conditions: time 7.0 day
[20] = target: T1, Stimulator of interferon genes protein; test: Inhibition of [3H]-cGAMP binding to STING (unknown origin)

T1 sequence (Q86WV6 whole entry, the tested form may be a part): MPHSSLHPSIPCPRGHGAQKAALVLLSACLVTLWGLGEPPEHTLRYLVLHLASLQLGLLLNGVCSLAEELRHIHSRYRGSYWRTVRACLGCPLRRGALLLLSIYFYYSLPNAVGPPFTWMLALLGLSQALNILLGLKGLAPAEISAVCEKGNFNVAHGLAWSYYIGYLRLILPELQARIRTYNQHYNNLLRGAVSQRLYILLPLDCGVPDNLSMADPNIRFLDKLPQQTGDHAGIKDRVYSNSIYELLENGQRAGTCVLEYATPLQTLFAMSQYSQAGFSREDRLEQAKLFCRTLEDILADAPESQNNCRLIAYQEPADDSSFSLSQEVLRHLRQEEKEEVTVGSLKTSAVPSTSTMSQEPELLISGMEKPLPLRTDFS
Sequence of Stimulator of interferon genes protein (Homo sapiens), Q86WV6 [UNDEFINED MUTATION] (Q86WV6 whole entry, looked up, stated change not applied): as the sequence (Q86WV6 whole entry, the tested form may be a part) above
Sequence of Stimulator of interferon genes protein (Homo sapiens), Q86WV6 [R71H,G230A,R293Q] (Q86WV6 whole entry R71H/G230A/R293Q): as the sequence (Q86WV6 whole entry, the tested form may be a part) above, with R71H, G230A, R293Q counted along it

Structure (SMILES): CCn1nc(C)cc1C(=O)/N=c1\[nH]c2cc(-c3ncn[nH]3)cc(OC)c2n1C/C=C/Cn1/c(=N/C(=O)c2cc(C)nn2CC)[nH]c2cc(C(N)=O)cc(OCCCN3CCOCC3)c21
- fold change (FC) [1]: 19.2
- Activity [2]: Dose-Dependent Effect
- Activity [3]: Dose-Dependent Effect
- Activity [4]: Active
- Activity [5]: Active
- Activity [6]: Dose-Dependent Effect
- Activity [7]: inactive
- Tm [8]: 45.5 °C
- Tm [9]: 46.8 °C
- Tm [10]: 46.8 °C
- Tm [11]: 45.8 °C
- Tm [12]: 52.8 °C
- Activity [13]: Dose-Dependent Effect
- Activity [14]: Dose-Dependent Effect
- inhibition [15]: Active
- Activity [16]: inactive
- inhibition [17]: Active
- fold change (FC) [18]: 3.2

Structure (SMILES): Cc1ccc2c(=O)c3cccc(CC(=O)O)c3oc2c1C
- inhibition [19]: Active

- pIC50 [20]: 4.85
Structure (SMILES): CCn1nc(C)cc1C(=O)/N=c1\[nH]c2cc(C(=O)O)ccc2n1C[C@@H](O)c1ccccc1
